In the library only some 3.9% were active in any assay of this set; here they are far more common.
STAT3 act-1 = activators of IL-6 induced STAT3 signaling; U3A cells, IL-6 STAT3-luciferase reporter, luminescence; 100% = signal with IL-6 EC80 alone; activation (% of control), % at 5.6 µM; hit rate 0.91% among 190,000;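 active means activation above the screen-wide mean of compound activation plus 3 SD, cut at about 130% in these data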;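 further: 0% = background luminescence of wells with medium and substrate only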
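Material: human STAT1-deficient U3A cells with stable STAT3-luciferase reporter / Probe or stimulus: IL-6 stimulus at 33 ng/mL final / Schedule: 1 h compound pre-exposure, 6 h IL-6 stimulation, 37 °C / Technique: luminescence / Read-out basis: percent of IL-6-only median luminescence / Control set: IL-6-only high control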
STAT1 act-1 = STAT1 signaling activation; AID 932; activation (% of control), % at 5.5 µM; NIH 3T3 STAT1-luciferase reporter, IFN-gamma, luminescence; 100% = IFN-gamma alone, no compound; hit rate 2.6% among 200,000;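 active means activation above the screen-wide mean activation plus 3 SD, cut at about 130% in these data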;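 further: raw ratio to IFN-gamma control signal so 100% means no change and 0% no light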
STAT1 inh-1 = STAT1 signaling inhibition; NIH 3T3 STAT1-luciferase reporter, IFN-gamma, luminescence; inhibition, % at 5.5 µM; hit rate 0.35% among 200,000;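 active means inhibition above a set limit, the mean inhibition across all tested compounds plus 3 SD, cut at about 34% in these data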;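 further: 0% = IFN-gamma with DMSO and 100% = IFN-gamma with 300 µM nifuroxazide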
Pf gamet viab = P. falciparum stage V gametocyte viability inhibition | P. falciparum stage V gametocytes, ATP luminescence, 24 h | inhibition, % at 10.9 µM | hit rate 0.065% among 150,000 | AID 743093;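 active means inhibition above the mean plus 3 SD of compounds within the control limits, set per campaign, cut at about 38% in these data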;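 further: 0% = DMSO wells and 100% = medium only without gametocytes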
APP 5'UTR act = activates APP 5'UTR luciferase reporter; SH-SY5Y APP 5'UTR luciferase reporter, luminescence; zero percent = DMSO vehicle wells; activation, % at 2 µM; hit rate 1% among 190,000;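 active means activation above a set limit, based on mean plus 3 SD of controls, cut at about 140% in these data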
NF-kB neuron act = raises NF-kB expression in human neuronal cells | NF-kB reporter expression; hits give high values | fold change at 12.5 µM | hit rate 1.6% among 190,000 | AID 1239; in the data active means fold change above about 3.3
STAT3 act-2 = STAT3 activation, confirmation assay; AID 1267; potentiation (% of control), % at 5.7 µM; hit rate 64% among 1,200; U3A STAT3-luciferase reporter, IL-6 potentiation, luminescence; U3A cells lack STAT1; 100 means same as IL-6 alone; shares compounds with STAT3 act-1;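 active means percent activation of the STAT3 luciferase reporter above a set limit taken from the earlier primary screen, cut at about 130% in these data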;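 further: 0% = background signal of medium plus substrate and 100% = median of IL-6 with DMSO wells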
NFkB act 2 = NF-kappaB activation in STAT3 activator counter-screen; shares compounds with STAT3 act-1; hit rate 11% among 1,200; human cells, NF-kappaB reporter activation; activation (% of control), % at 5.7 µM; in the data active means activation above about 120%;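 further: reporter induced by TNF-alpha stimulation; 100% = median of stimulated DMSO wells and 0% = no signal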
STAT1 act-2 = counter-screen for STAT3 activators: STAT1 activation; shares compounds with STAT3 act-1; NIH 3T3 STAT1-luciferase reporter, IFN-gamma, luminescence; activation (% of control), % at 5.7 µM; hit rate 13% among 1,200;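 active means activation above the solvent-only control well mean plus 3 SD, set per screening run, cut at about 120% in these data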;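 further: 100% = IFN-gamma with DMSO median signal so 100% means no change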
STAT1 inh-2 = confirmation of STAT1 signaling inhibitors; shares compounds with STAT1 inh-1; NIH 3T3 STAT1-luciferase reporter, IFN-gamma, luminescence; inhibition, % at 5.5 µM; hit rate 55% among 200; AID 1263;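 active means triplicate mean inhibition exceeding the hit cutoff computed for the primary STAT1 screen, cut at about 35% in these data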;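 further: 0% = DMSO with IFN-gamma and 100% = 300 µM nifuroxazide with IFN-gamma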
NFkB inh = inhibits NF-kappaB, counter-screen to STAT1 inhibitors | shares compounds with STAT1 inh-1 | hit rate 30% among 200 | inhibition, % at 5.7 µM | HEK293T NF-kB luciferase reporter, TNF-alpha induced, luminescence;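 active means inhibition above the mean of solvent-only control wells plus 3 SD of those wells, cut at about 15% in these data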;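 further: 0% = DMSO with TNF-alpha and 100% = MG-132 control with TNF-alpha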
STAT3 inh STAT1c = STAT3 inhibition in STAT1 inhibitor counter-screen. inhibition, % at 5.7 µM. shares compounds with STAT1 inh-1. AID 1310. U3A cells, IL-6 STAT3 luciferase reporter, luminescence; cells lacking STAT1. hit rate 20% among 200;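 active means inhibition above the mean of solvent-only control wells plus 3 SD, set per campaign, cut at about 25% in these data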;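 further: 0% = IL-6 plus DMSO and 100% = IL-6 plus nifuroxazide control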
The depositor's hits bear a star; . = not tested or not shown.

SMILES | STAT3 act-1 | STAT1 act-1 | STAT1 inh-1 | Pf gamet viab | APP 5'UTR act | NF-kB neuron act | STAT1 inh-2 | NFkB inh | STAT3 inh STAT1c | others
Cc1cccc(NC(=O)c2cc([N+](=O)[O-])ccc2Cl)c1O | 155* | 95 | 6 | . | 5 | 1.2 | . | . | . | STAT3 act-2=162*;NFkB act 2=110;STAT1 act-2=98
CC(C)CC1c2[nH]c3ccccc3c2CCN1C(=O)C1CCOCC1 (stereo not given) | 119 | 97 | 2 | 16 | 1 | 1.3 | . | . | .
COc1c(OC(C)=O)ccc(/C=C/c2ccc3cccc(OC)c3n2)c1[N+](=O)[O-] | 119 | 103 | -4 | 10 | 5 | 1.2 | . | . | .
Cc1nn(-c2ccccc2)c(C)c1/C=C/C(=O)OCC(=O)NC1CCS(=O)(=O)C1 (stereo not given) | 101 | 114 | -17 | 13 | -5 | . | . | . | .
Cc1cc(=O)n(C2CCS(=O)(=O)C2)[nH]1 (stereo not given) | 99 | 103 | -5 | . | 4 | 0.98 | . | . | .
CS(=O)(=O)c1cnc2c(S(=O)(=O)c3ccccc3)cnn2c1N | 105 | 100 | -1 | -1 | 9 | 1 | . | . | .
COc1cccc(C2c3[nH]c4ccccc4c3CCN2Cc2cnc(C)s2)c1OC (stereo not given) | 129 | 45 | 60* | 0 | 7 | . | 15 | 12 | -27
CCCCC(O)(CCCC)C(=O)NN(C(=O)OC)c1ccc(C)cc1 | . | . | . | 6 | . | . | . | . | .
CC(C)(C)[C@H]1COC(=O)[C@H](NC(=O)OCC2c3ccccc3-c3ccccc32)C/C=C\C[C@@H](CC(=O)N(CCO)Cc2ccccc2)C(=O)N1 | . | . | . | 2 | . | . | . | . | .
O=C(O)c1cccc(N/N=C/c2cccnc2)c1 | 72 | 63 | 40* | . | 87 | 2.4 | 6 | 31* | -9
O=C(C1CCC(CNc2nc(=S)[nH]c3ccccc23)CC1)N1CCN(c2ccc(F)cc2)CC1 (stereo not given) | 97 | 55 | 48* | 11 | 2 | 0.76 | 33 | 6 | 19
Oc1oc(-c2ccccc2)nc1C=Nc1cccc2ccccc12 | 144* | 101 | -1 | . | -6 | 1.4 | . | . | . | STAT3 act-2=129;NFkB act 2=106;STAT1 act-2=97
CCOC(=O)c1ccc2[nH]c(C)c(C)c2c1 | 94 | 115 | -25 | . | 43 | 2.1 | . | . | .
COc1cc(C(=O)N/N=C(\C)Cc2ccccc2)cc(OC)c1OC | 143* | 104 | -5 | -22 | -94 | 2.6 | . | . | . | STAT3 act-2=95;NFkB act 2=110;STAT1 act-2=97
CCOC(=O)[C@H]1[C@H]2COc3ccc(Br)cc3[C@@H]2N2C(=O)CN(CC3CCCO3)C(=O)[C@@]12C (stereo not given in full) | . | . | . | 15 | . | . | . | . | .
Cc1ccc(NC(=O)c2cc(C)n(-c3cccc(C)c3)c2C)cc1 | 89 | 43 | 65* | 17 | 63 | 1.7 | 5 | 0 | -14
CCCOc1ccc(-c2nc(OC)c3ccccc3n2)cc1 | 142* | 106 | -7 | -6 | 0 | 1.7 | . | . | . | STAT3 act-2=152*;NFkB act 2=105;STAT1 act-2=100
COc1cccc(NC(=O)CSc2nnc(-c3cc(C)n(-c4ccccc4)c3C)o2)c1 | 94 | 65 | 40* | . | 38 | 0.22 | 18 | 9 | -23
C=C(Br)CN1[C@@H](Cc2ccccc2)[C@H](O)[C@@]23C=C[C@@H](C[C@@H]2S1(=O)=O)O3 | . | . | . | 13 | . | . | . | . | .
O=C(OCC(=O)N1CCc2ccccc21)c1ccccc1 | 100 | 124 | -26 | . | -13 | 2.4 | . | . | .
Cc1ccc(-n2nnc(-c3nccs3)n2)cc1 | . | 24 | 83* | -26 | 118 | 2.5 | 49* | 76* | 85*
O=C(NCCO)C1COc2ccccc2O1 (stereo not given) | 94 | 101 | -3 | 7 | 8 | . | . | . | .
COc1ccccc1S(=O)(=O)CC(O)COc1ccc(C#N)cc1 (stereo not given) | 101 | 91 | 8 | . | -14 | 1.2 | . | . | .
COCC(C)NC(=O)c1cc(-c2ccc(O)cc2)on1 (stereo not given) | 100 | 110 | -11 | . | 23 | 1.7 | . | . | .
C[C@H](CO)N1C[C@H](C)[C@@H](CN(C)C(=O)Nc2ccc(C(F)(F)F)cc2)Oc2ccc(NS(=O)(=O)c3ccccc3)cc2C1=O | . | . | . | 3 | . | . | . | . | .
SMILES | STAT3 act-1 | STAT1 act-1 | STAT1 inh-1 | Pf gamet viab | APP 5'UTR act | NF-kB neuron act | STAT1 inh-2 | NFkB inh | STAT3 inh STAT1c | others
COc1ccccc1C1c2[nH]c3ccccc3c2CCN1Cc1cnc(C)s1 (stereo not given) | 146* | 49 | 54* | 11 | 2 | 0.89 | 32 | 6 | -53 | STAT3 act-2=176*;NFkB act 2=106;STAT1 act-2=95
COCCNC(=O)c1cc2c(-c3ccc(Cl)cc3)nn(C)c2s1 | 152* | 106 | -7 | . | 16 | 0.74 | . | . | . | STAT3 act-2=139*;NFkB act 2=103;STAT1 act-2=94
Fc1ccc(-n2nnc(-c3cnc4ccccc4c3)n2)cc1 | . | 24 | 83* | 15 | 98 | 2.2 | 21 | 76* | 78*
Cc1ccc(-n2nc(C(=O)O)c3ccccc3c2=O)cc1C | 88 | 55 | 54* | -18 | -5 | 1 | 49* | 2 | 8
COc1ccc(-c2cn(Cc3ccc4c(c3)C(=O)c3ccccc3C4=O)nn2)cc1 | . | . | . | 3 | . | . | . | . | .
O=C(/C=C/c1cn(-c2ccccc2)nc1-c1cccnc1)N1CCCC1 | 83 | 34 | 71* | -5 | -19 | 0.69 | 55* | 37* | 33*
CCN(CC)c1ccc(/C=N/NC(=O)OC)c(O)c1 | 96 | 113 | -14 | -11 | 26 | 2.6 | . | . | .
N#Cc1c(C#N)c(-c2ccccc2)n(-c2ccc(C(=O)O)cc2)c1N | 101 | 110 | -10 | . | 17 | 1.2 | . | . | .
COc1ccc(OCC(=O)N(Cc2ccco2)C2CCS(=O)(=O)C2)cc1 (stereo not given) | . | . | . | 10 | . | . | . | . | .
CCS(=O)(=O)N1CCN(Cc2c[nH]c3ccccc23)CC1 | 142* | 82 | 19 | -17 | 6 | 0.93 | . | . | . | STAT3 act-2=142*;NFkB act 2=100;STAT1 act-2=89
CCc1ccc(-c2nc(CSCC(=O)NCc3ccco3)c(C)o2)cc1 | 84 | 24 | 83* | 6 | -47 | 0.29 | 75* | 37* | 23
COCCN(CC1CCCN(C2Cc3ccccc3C2)C1)C(=O)CSC (stereo not given) | . | . | . | 5 | . | . | . | . | .
Cc1cccc(/C=C(\c2nc3ccccc3[nH]2)S(=O)(=O)c2ccccc2)c1 | 95 | 65 | 38* | 10 | -12 | 1.5 | 47* | 5 | 18
O=C(Nc1cc(C(=O)N2CCCC2)ccc1N1CCCC1)c1ccccc1F | 89 | 53 | 51* | 10 | -2 | 0.66 | 48* | 11 | 8
COc1cccc(/C=N\NC(=O)c2ccc(Cn3cc(Br)c([N+](=O)[O-])n3)o2)c1O | 97 | 110 | -13 | . | -43 | 1.2 | . | . | .
CCOc1cc(/C=N/O)ccc1OCc1ccc(F)cc1 | 100 | 104 | -5 | -7 | -17 | 1.4 | . | . | .
